Shown are actives, neighbours in structure and some others; about 6.8% of the full set was active somewhere.
M1 antag: antagonists of rat M1 muscarinic receptor; AID 628; B-score at 10 µM; CHO-M1 cells, Fluo-4 calcium, ACh EC80 antagonist mode; hits give low values; P08482; actives 3.4% (n = 64,000);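 active means calcium fluorescence response, raw or row-and-column corrected B-score, differing from the plate sample mean either way at a set confidence level, mostly lower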
DUSP1 inh: blocks human MKP-1 phosphatase activity | P28562 | recombinant MKP-1, OMFP hydrolysis fluorescence | inhibition, %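 (compounds tested at a single concentration somewhere between 10 and 100 µM)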 | actives 0.15% (n = 65,000);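 active means inhibition above about 50%, limit read from the data; inconclusive means inhibition over screen mean plus 3 SD, below that limit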
M1 ag: activates the M1 muscarinic receptor; actives 3% (n = 64,000); AID 626; B-score at 10 µM; CHO-M1 cells, Fluo-4 calcium fluorescence, agonist mode; hits give high values;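 active means fluorescence rise, raw or as B-score row- and column-corrected plate score, outside the 99.7% band of its plate's samples, either direction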
HEK293 NFkB inh: inhibitors of the PMA/ionomycin-induced NF-kB reporter in HEK293 cells; HEK-293 NF-kB luciferase reporter, luminescence; inhibition, % at 3 µM; actives 0.21% (n = 62,000);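 active means inhibition above the mean of all tested compounds plus 3 SD, cut at about 40% in these data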
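System – HEK-293 cells with stable firefly luciferase reporter driven by four HIV NF-kB elements · Doses – one dose, 3 µM · Schedule – 1 h compound pre-incubation, 16 h PMA/ionomycin at 37 °C · Technique – luminescence from luciferase substrate reagent · Measure – percent inhibition normalized per plate to DMSO and reference-inhibitor controls · Replicates – tested once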
Cdc25B block: inhibitors of human Cdc25B phosphatase | P30305 | recombinant Cdc25B, OMFP fluorescence Ex485/Em525 | inhibition, %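 (compounds tested at 10 µM final in the well)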 | actives 0.1% (n = 65,000); in the data active means inhibition above about 50%
Her2 expr inh: lowers expression of human Her2 kinase | P04626 | SKBR-3 HER2 protein level, AlphaScreen, 18-24 h; hits give low values | HER2 level % of control, % at 10 µM | actives 0.69% (n = 65,000) | AID 645;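 active means HER2 level under 5% of the carrier-only control; inconclusive means no clear call, values can overlap the other calls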;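 further: lower value means stronger loss of Her2 protein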
M1 ag confirm: confirmation of rat M1 muscarinic receptor agonists. shares compounds with M1 ag. AID 1488. actives 19% (n = 1,700). CHO-M1 cells, Fluo-4 calcium fluorescence, agonist mode; actives lie on both sides. fluorescence change (max-min) at 10 µM;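 active means fluorescence change differs from the solvent-only DMSO control mean at a set confidence level in both duplicate runs; inconclusive means differs from solvent-only control mean in just one of two runs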;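 further: an EC20 dose of acetylcholine follows compound addition during the same imaging run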
M4 agonist ctr: rat M4 muscarinic agonism, M1 counter-screen; shares compounds with M1 ag; CHO M4/Gqi5 cells, Fluo-4 calcium fluorescence, agonist mode; actives lie on both sides; fluorescence change (max-min) at 10 µM; actives 9% (n = 1,700);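 active means fluorescence change differing from the plate's solvent-only control wells at 99.7% confidence in both duplicates, whether higher or lower; inconclusive means differs from solvent controls in only one of two duplicates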
Target sequence (P08485 whole entry, looked up): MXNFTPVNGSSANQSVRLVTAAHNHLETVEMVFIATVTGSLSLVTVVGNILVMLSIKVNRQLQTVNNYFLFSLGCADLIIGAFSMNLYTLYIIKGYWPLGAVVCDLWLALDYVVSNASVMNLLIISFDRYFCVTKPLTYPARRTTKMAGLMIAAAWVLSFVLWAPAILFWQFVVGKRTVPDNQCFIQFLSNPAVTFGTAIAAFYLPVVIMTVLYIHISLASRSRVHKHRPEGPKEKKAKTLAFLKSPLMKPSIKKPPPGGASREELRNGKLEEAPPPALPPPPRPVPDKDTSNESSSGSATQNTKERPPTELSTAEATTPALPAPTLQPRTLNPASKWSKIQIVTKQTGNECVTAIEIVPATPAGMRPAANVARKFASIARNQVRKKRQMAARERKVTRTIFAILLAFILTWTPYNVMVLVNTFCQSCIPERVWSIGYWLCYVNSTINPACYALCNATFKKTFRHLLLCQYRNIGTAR
Of the large screens only hits and unclear results are named; the others gave an inactive call (follow-up assays come after a bar, where shown).

CCCn1cnc2c(c1=O)c1nc3ccccc3nc1n2CCC1=CCCCC1	none
O=C(Nc1ccccc1)NC1(C(=O)NCCCN2CCOCC2)CCCCC1	M1 ag 4 | M1 ag confirm inconclusive | M4 agonist ctr inactive
CC1(C)Cc2c(sc3c4nnnn4c4nnnn4c23)CO1	none (no result: HEK293 NFkB inh)
COc1ccccc1-c1c(C)nn2c(N3CCN(c4ccccc4OC)CC3)cc(C)nc12	none
CCCCNC(=O)c1cn(C)c2ccc(S(=O)(=O)N3CCOCC3)cc2c1=O	none
COc1ccc(Cn2c(=O)oc3ccc(C)cc32)cc1OC	M1 ag 13 | M1 ag confirm inactive | M4 agonist ctr inactive
CCCCCn1c(=O)[nH]c2cc(C(=O)NCCN(CC)CC)ccc2c1=O	M1 ag -2.1 | M1 ag confirm -36 | M4 agonist ctr inactive
Cc1ccc(C(c2nnnn2C(C)(C)C)N(Cc2ccco2)Cc2cccs2)cc1 (configuration not stated)	none
CC(O)CN1C(=O)C(CC(=O)Nc2ccc(Cl)cc2)SC1=Nc1ccccc1 (configuration not stated)	none
COc1cccc(N2CCN(Cc3nc(N)nc(Nc4ccccc4)n3)CC2)c1	M1 ag 6.3 | M1 ag confirm inactive | M4 agonist ctr inactive
CC(C)CN(CC(C)C)S(=O)(=O)N1CCC(C(=O)NC2CCCCCCC2)CC1	none
CC1=C(C(=O)OCc2ccccc2)C(c2ccc(C)o2)C2=C(CCCC2=O)N1 (configuration not stated)	none
COc1ccc(-c2nc(SCC(=O)NCc3ccco3)c(-c3ccccc3)[nH]2)cc1OC	M1 ag 5.8 | M1 ag confirm inactive | M4 agonist ctr inactive
CCC1C2CN(C(C)=O)CC=C2C(C#N)=C(N)C1(C#N)C#N (configuration not stated)	none
COc1cccc(C(=O)Nc2ccc(-c3nnc(-c4ccco4)o3)cc2)c1	M1 ag 5.6 (no result: HEK293 NFkB inh) | M1 ag confirm inactive | M4 agonist ctr inconclusive
CC(C)(C)OC(=O)N[C@@H](Cc1ccccc1)c1nnc(S(=O)(=O)Cc2ccccc2)o1	M1 ag 21 | M1 ag confirm inactive | M4 agonist ctr inactive
COc1ccc(N(CC(=O)Nc2ccc3c(c2)OCCO3)S(=O)(=O)c2cccnc2)cc1	none
Cc1cc(N)n(-c2nc(-c3cccnc3)nc3ccccc23)n1	M1 ag 5.6 | M1 ag confirm inconclusive | M4 agonist ctr inactive
Cc1cc(Cl)ccc1OCC(=O)N1CCCCC1	M1 ag 2.2 | M1 ag confirm inconclusive | M4 agonist ctr inactive
Cn1c(=O)c2c(nc(N3CCN(Cc4ccccc4)CC3)n2CCCc2ccccc2)n(C)c1=O	M1 ag 4.2 | M1 ag confirm inactive | M4 agonist ctr inactive
CCn1c(SCC(=O)Nc2cccc(NC(=O)c3ccco3)c2)nnc1-c1cccs1	M1 ag 4.2 | M1 ag confirm inactive | M4 agonist ctr inactive
Cc1cc2cc(CCNC(=O)c3ccc(Br)o3)c(=O)[nH]c2cc1C	M1 ag 3.7 | M1 ag confirm inactive | M4 agonist ctr inactive
CCCCCCNC(=O)C(C#N)c1nc2ccccc2nc1N1CCOCC1 (configuration not stated)	M1 ag 156 | M1 ag confirm 179 | M4 agonist ctr 1619
N#Cc1cccc(NC(=O)c2nc(-c3ccccc3)n(-c3ccccc3)n2)c1	M1 ag 3.5 | M1 ag confirm inactive | M4 agonist ctr inactive
COc1cc(OC)cc(C(=O)N2CCC(N3CCN(c4ccccc4)CC3)CC2)c1	none (no result: HEK293 NFkB inh)
O=C(OCC(=O)N1CCN(C(=O)c2ccco2)CC1)c1cc(-c2ccccc2)nc2ccccc12	none
CC(C)c1nnc(NC(=O)C2CCN(c3nc4ccccc4s3)CC2)s1	none
COC(=O)CSc1nnc(CNC(=O)c2ccco2)n1-c1ccc(F)cc1	M1 ag 4.4 | M1 ag confirm inactive | M4 agonist ctr inconclusive
O=S(=O)(NCC(c1cccnc1)N1CCN(c2ccccc2)CC1)c1cc(F)ccc1F (configuration not stated)	none
O=C(c1cc(-c2ccncc2)nc2ccc(Cl)cc12)N1CCN(C(=O)C2CCCO2)CC1 (configuration not stated)	M1 ag 2.9 | M1 ag confirm inactive | M4 agonist ctr inactive
Clc1ccc2[nH]c3c(NCC4CCCO4)ncnc3c2c1 (configuration not stated)	M1 ag 7.7 | M1 ag confirm inactive | M4 agonist ctr inactive
Cc1ccc(C2C3CSCC=C3C(C#N)=C(N)C2(C#N)C#N)cc1 (configuration not stated)	none
COc1cccc(N2CCN(c3ncnc4c3cnn4-c3ccc(C)cc3C)CC2)c1	M1 ag 9.7 | M1 ag confirm inactive | M4 agonist ctr inactive
CC(=O)N(Cc1ccccc1)c1ncc2c(n1)c(=O)c(C#N)c1ccccn12	M1 ag 4 | M1 ag confirm 64 | M4 agonist ctr inactive
Cc1ccccc1Cn1c(=O)c2c(nc3n2CCN3Cc2ccco2)n(C)c1=O	none
O=c1[nH]c2cc3c(cc2cc1CN(Cc1nnnn1CC1CCCO1)C1CCCCC1)OCO3 (configuration not stated)	M1 ag 3.6 | M1 ag confirm 93 | M4 agonist ctr inconclusive
CCCCCn1c(=O)[nH]c2cc(C(=O)NCCCN3CCC(C)CC3)ccc2c1=O	none
O=C(Cc1ccccc1)Nc1cccc(-c2nnc(-c3ccco3)o2)c1	M1 ag 5.2 (no result: HEK293 NFkB inh) | M1 ag confirm inactive | M4 agonist ctr inactive
CC1(C)CC(=O)C2=C(C1)OC(N)=C(C#N)C21CCN(Cc2ccccc2)CC1	M1 ag 6.9 (no result: Her2 expr inh) | M1 ag confirm inactive | M4 agonist ctr inactive
CCC(=O)c1cn(CC(=O)NCc2cccnc2)c2ccccc12	none
Cc1ccc(N(CC(=O)Nc2ccc3c(c2)OCCO3)S(=O)(=O)c2c(C)n[nH]c2C)cc1	none
COc1ccc2cc(C(=O)NCc3ccco3)c(=O)oc2c1	none
Cc1cc(C(=O)OCC(=O)N2CCN(c3ccccc3)CC2)c2ccccc2n1	none
COc1ccc(C2c3c(-c4cc(Cl)c(C)cc4O)n[nH]c3C(=O)N2Cc2cccnc2)cc1OC (configuration not stated)	none

High-throughput results: PubChem, several laboratories
